Screens: PubChem BioAssay, The Scripps Research Institute Molecular Screening Center
Most compounds without a hit are left out; they make up all but 1.4% or so of the library.
Fh CTSL1 inh – Fasciola hepatica cathepsin L1 inhibitors, primary screen, counter-screen for PFM18AAP inhibitor project, biochemical, QFRET, fluorogenic peptide substrate | recombinant F. hepatica cathepsin L1, Z-Leu-Arg-MCA fluorescence | inhibition, % at 5.96 µM | actives 0.49% (n = 300,000) | AID 1906, 2009;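 active = inhibition above the mean of all tested compounds plus 3 SD, set per screening campaign, cut at about 17% in these data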
TDP2 absorb – human TDP2 enzyme inhibitors, primary screen, biochemical, epi absorbance, recombinant enzyme; T5PNP hydrolysis, p-nitrophenol absorbance 415 nm; inhibition, % at 12.8 µM; actives 0.34% (n = 370,000);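 active = inhibition above the mean of all tested compounds plus 3 SD, set per campaign, cut at about 25% in these data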
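System – recombinant human TDP2 · Amount – 120 nM TDP2 per well · Buffer or medium – Mg2+-containing Tris-HCl buffer, pH 7.5 · Reagent – T5PNP substrate, 5 mM · Dosing – 12.8 µM single point, 1% DMSO · Incubation – 2 h at 37 °C · Measured by – epi absorbance · Read-out basis – percent inhibition · Benchmarks – high control without enzyme, low control DMSO plus TDP2 · Repeats – singlicate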
PAD4 inh – human PAD4 inhibitors, primary screen, biochemical, fluorescence polarization, 1536-well format; Protein-arginine deiminase type-4 (Homo sapiens), Q9UM07; recombinant PAD4, RCA probe fluorescence polarization; inhibition, % at 6.36 µM; actives 0.41% (n = 330,000); AID 485272, 2010;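 active = percent inhibition above a cutoff equal to the mean of all tested compounds plus 3 SD, cut at about 15% in these data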
Target sequence (Q9UM07 whole entry, looked up): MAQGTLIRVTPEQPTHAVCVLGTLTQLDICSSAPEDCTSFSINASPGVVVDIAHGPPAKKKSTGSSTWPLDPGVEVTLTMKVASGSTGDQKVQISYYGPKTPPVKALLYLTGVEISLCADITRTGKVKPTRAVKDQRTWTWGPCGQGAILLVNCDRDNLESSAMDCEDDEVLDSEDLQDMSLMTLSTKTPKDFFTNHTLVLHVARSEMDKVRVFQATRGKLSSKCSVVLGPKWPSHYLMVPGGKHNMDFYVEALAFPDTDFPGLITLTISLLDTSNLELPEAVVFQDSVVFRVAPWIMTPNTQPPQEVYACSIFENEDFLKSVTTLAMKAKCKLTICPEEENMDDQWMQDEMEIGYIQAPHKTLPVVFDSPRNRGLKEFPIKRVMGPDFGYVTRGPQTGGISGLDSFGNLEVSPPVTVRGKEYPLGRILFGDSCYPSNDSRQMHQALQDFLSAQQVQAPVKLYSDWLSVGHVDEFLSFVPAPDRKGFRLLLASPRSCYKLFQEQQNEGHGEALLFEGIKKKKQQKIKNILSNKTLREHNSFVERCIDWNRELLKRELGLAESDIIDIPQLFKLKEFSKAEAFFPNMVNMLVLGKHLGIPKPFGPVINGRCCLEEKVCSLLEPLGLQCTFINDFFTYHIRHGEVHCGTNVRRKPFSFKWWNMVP
GSTO1 counter – inhibitors of recombinant GSTO1, primary screen, counter-screen for RBBP9 inhibitor project, biochemical, fluorescence polarization. Glutathione S-transferase omega-1 (Homo sapiens), P78417. inhibition, % at 5.96 µM. actives 1.1% (n = 300,000). AID 1974, 2009. activity-based probe fluorescence polarization;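 active = inhibition above the campaign mean inhibition plus 3 SD, cut at about 35% in these data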
Large screens that a line does not name were inactive.

O=C1CC(=O)N(Cc2ccco2)C(=S)N1	none (no result: TDP2 absorb)
O=C1NC(=O)[C@@H]2C3c4ccccc4C=CN3[C@H](C(=O)c3cccs3)[C@H]12 (stereo partly specified)	GSTO1 counter 35.4 (no result: TDP2 absorb)
CC1(N2CCOCC2)C(=O)c2ccccc2C1=O	none
Cc1ccc(S(=O)(=O)/N=C2\C=C(NS(=O)(=O)c3ccccc3)C(=O)c3ccccc32)c(C)c1	none (no result: Fh CTSL1 inh, PAD4 inh, GSTO1 counter)
COc1ccc(OC)c(N2C(=O)[C@@H]3C(c4ccccc4Cl)=NO[C@@H]3C2=O)c1	GSTO1 counter 37
O=C(NN=C1C2CC3CC(C2)CC1C3)c1ccncc1	none
CC(C)CCNC(=O)[C@H]1COC(O)([C@H](Cc2ccccc2)NC(=O)[C@@H](NC(=O)OCc2ccccc2)C(C)C)CN1C (stereo partly specified)	none (no result: Fh CTSL1 inh, PAD4 inh, GSTO1 counter)
O=C(CNC(=O)C1CCCCC1)OCc1cc(=O)oc2ccc3ccccc3c12	Fh CTSL1 inh 29
O=C(NCc1ccc(C(=O)NC2CCCC2)cc1)c1cccc(Br)c1	none (no result: Fh CTSL1 inh, PAD4 inh, GSTO1 counter)
C/C(CC1CC(COCCC(C)C)OC1=O)=N\NC(N)=S (stereo unspecified)	Fh CTSL1 inh 21
O=C(CCC1CCCCC1)NCc1ccc(F)cc1	none
COc1ccc(NC(=O)N2CCCC(CCC(=O)N(C)CCc3ccccn3)C2)cc1 (stereo unspecified)	Fh CTSL1 inh 70
O=C(O)c1cc(NN=C2c3ccccc3-c3ccccc32)ccc1Cl	none
N#Cc1nc(N2CCOCC2)nc(N2CCOCC2)n1	Fh CTSL1 inh 48
CC(C)(C)c1ccc(CNc2nc(-c3ccccn3)nnc2-c2ccccc2)cc1	none (no result: Fh CTSL1 inh, PAD4 inh, GSTO1 counter)
N#CC(C#N)=C(N)/C(C#N)=C/c1cc(O)c(O)c(O)c1	GSTO1 counter 64
Cc1cccc(N=Cc2[nH]c3ccc(Br)c(Cl)c3c2O)c1	TDP2 absorb 28.8
O=C(NCCNC(=O)c1ccccc1)c1ccccc1	none
CC(C)Nc1nc(C#N)nc(NC(C)C)n1	Fh CTSL1 inh 57
CCc1ccc(-c2ccc(SCC(=O)Nc3nnc(C)s3)nn2)cc1	GSTO1 counter 36
CC(C)(C)OC(=O)N[C@@H](Cc1ccccc1)c1nnc(S(=O)(=O)Cc2ccccc2)o1	Fh CTSL1 inh 25
C#CCNC(=O)C[C@H]1C[C@@]2(C(=O)OC)C(=C[C@H](C3CCCC3)O[C@@H]2C)N(CCC2=CCCCC2)C1=O	none (no result: Fh CTSL1 inh, PAD4 inh, GSTO1 counter)
CC(C)C(=O)N1CC[C@H]2[C@H](CCCN2Cc2ccc(F)cc2)C1	none (no result: Fh CTSL1 inh, PAD4 inh, GSTO1 counter)
CCCCN1C(=O)Cc2c1nc(N)c1c(N)nc(N(CCC)CCC)c(C#N)c21	GSTO1 counter 73
CCCCCCNC(=O)C1CSCCS(=O)(=O)N1Cc1ccc(OC)cc1 (stereo unspecified)	none (no result: Fh CTSL1 inh, PAD4 inh, GSTO1 counter)
N#CC1=C(N)Oc2n[nH]c(-c3cccs3)c2C1c1ccoc1 (stereo unspecified)	none
COCC(C)NC(=O)NC1(C(F)(F)F)Oc2ccc(Cl)cc2O1 (stereo unspecified)	GSTO1 counter 36
Cn1cnnc1SCc1ccccc1	none
O=C1C(Cl)=C(N2CCOCC2)C(=O)N1c1ccc(Br)cc1	Fh CTSL1 inh 35
CCCCNC1=CC(=O)C(=O)c2ccccc21	GSTO1 counter 48
COc1cccc(/C=N/NC(N)=S)c1OCc1cccc(Cl)c1	Fh CTSL1 inh 17
COC(=O)C1CN(Cc2cn(CCOC(C)=O)nn2)CCS(=O)(=O)N1Cc1ccccc1 (stereo unspecified)	none (no result: Fh CTSL1 inh, PAD4 inh, GSTO1 counter)
Cc1cc(=O)n(C)c2ccccc12	none
CCOc1ccc(Nc2nc(N)nc(CN3CCN(c4ccccc4F)CC3)n2)cc1	none
CNc1nc(N)c([N+](=O)[O-])c(Nc2ccccc2)n1	none (no result: Fh CTSL1 inh, PAD4 inh, GSTO1 counter)
CCCCCCCCN1C(=O)[C@@H](CC(=O)N2CCOCC2)C[C@@]2(C(=O)OC)C1=C[C@H](C1CCCC1)O[C@@H]2C	none (no result: Fh CTSL1 inh, PAD4 inh, GSTO1 counter)
CCOC(=O)CC(=O)CSc1nnc2sc3ccccc3n12	Fh CTSL1 inh 41
CC(C)c1onc(C(=O)NCc2ccccc2)c1[N+](=O)[O-]	Fh CTSL1 inh 17.6, GSTO1 counter 37.5
CCCCCCCCN1CN2Cc3cc(OC)ccc3C2CS1(=O)=O (stereo unspecified)	none (no result: Fh CTSL1 inh, PAD4 inh, GSTO1 counter)
Cc1ccc(-c2nn(-c3ccccc3)cc2NC(=O)CCl)cc1	Fh CTSL1 inh 82, GSTO1 counter 69
CC(C)CNc1cccc2c1S(=O)(=O)N(Cc1cn(Cc3ccc(F)cc3)nn1)Cc1ccccc1O2	none (no result: Fh CTSL1 inh, PAD4 inh, GSTO1 counter)
COc1cc(Oc2ccccc2)nc(N)n1	Fh CTSL1 inh 29.6
N/C(=N\OS(=O)(=O)c1ccc(Cl)cc1)c1ccncc1	Fh CTSL1 inh 24
Cc1[nH]c2ccccc2c1/C=N/n1cnnc1	none
CN(C)C=NC(=O)c1cc(C(=O)c2ccc(F)cc2)c[nH]1	none
CN1c2ccc(C#CC3CC3)cc2[C@@H]2[C@@H](CCN2C(=O)C2CCOCC2)[C@H]1CO	none (no result: Fh CTSL1 inh, PAD4 inh, GSTO1 counter)
COc1ccc(NC(=O)C2C3C=CC4(O3)C2C(=O)N(CCN2CCCCC2)C4C(=O)NC2CCCCC2)cc1 (stereo unspecified)	Fh CTSL1 inh 40
CSCCCNC(=O)C1CCN(S(=O)(=O)c2ccc3[nH]c(=O)oc3c2)CC1	none (no result: Fh CTSL1 inh, PAD4 inh, GSTO1 counter)
C[C@@H]1O[C@@H](OC2C(O)C(OCCc3ccc(O)c(O)c3)OC(CO)C2OC(=O)/C=C/c2ccc(O)c(O)c2)[C@H](O)[C@H](O)[C@H]1O (stereo partly specified)	GSTO1 counter 54 (no result: TDP2 absorb)
CCCCOc1ccc(S(=O)(=O)N2CCN(c3ccc(N4CCN(CC)CC4)nn3)CC2)cc1	Fh CTSL1 inh 18
CCOc1ccc(/C=C2\SC(=S)NC2=O)cc1OC	none
O=C1/C(=C\c2ccc([N+](=O)[O-])cc2)CCc2ccccc21	none
O=C(Cc1ccc(O)cc1)NCCNC(=S)NCc1ccccc1	Fh CTSL1 inh 25
Cc1cc(C)cc(NC(=O)C2C3C=CC4(O3)C2C(=O)N(CCN2CCCCC2)C4C(=O)NC2CCCCC2)c1 (stereo unspecified)	Fh CTSL1 inh 19
O=C(Nc1ccc(Cl)cc1)OC1CCC12CCC(c1ccccc1)CC2 (stereo unspecified)	none (no result: Fh CTSL1 inh, PAD4 inh, GSTO1 counter)
Cc1ccc2oc(=O)c3cc(C(=O)NCCCN4C(C)CCCC4C)sc3c2c1 (stereo unspecified)	Fh CTSL1 inh 17
O=C(CNC(=O)c1ccccc1)N/N=C/C=C/c1ccccc1	none
O=C(CCN1C(=O)C2CC=CCC2C1=O)Nc1cc(C(F)(F)F)ccc1N1CCCC1 (stereo unspecified)	GSTO1 counter 36
CCC(C)[C@@H](NC(=O)OC(C)(C)C)c1nnc(S(=O)(=O)Cc2cccc(C)c2)o1 (stereo partly specified)	none (no result: Fh CTSL1 inh, PAD4 inh, GSTO1 counter)
Cc1occc1-c1nnc(SCC(=O)c2ccc(F)cc2)o1	GSTO1 counter 36
